Experimental data as given in ChEMBL document CHEMBL1153411, “Comparing anti-HIV, antibacterial, antifungal, micellar, and cytotoxic properties of tricarboxylato dendritic amphiphiles” (Bioorg Med Chem, 2009).
Converted amounts (≈) assume the structure as drawn.

Assays:
[1] = system: Neisseria gonorrhoeae; assay: Antibacterial activity against Neisseria gonorrhoeae ATCC 31426 after 4 days by broth microdilution method; format: functional; conditions: ATCC 31426, 96 h
In short: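 Strain ATCC 31426 from chocolate agar (1% hemoglobin) colonies, grown 4 d in GC broth at 37 °C in an anaerobic jar with CO2 generator. Cells taken up in buffered saline gelatin and allowed to settle 4 h. Broth microdilution over 6.25 mg/mL down to 0.55 µg/mL. Plates incubated 4 d at 37 °C, in triplicate. MIC is the lowest concentration giving prominent visible decrease in turbidity; ±1 twofold dilution.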

[2] = Slope of log critical micelle concentration versus chain length n in aqueous potassium hydroxide by conductivity measurement; conditions: buffer
[3] = system: Lactiplantibacillus plantarum; assay: Antibacterial activity against Lactobacillus plantarum; format: functional
In short: (§1)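 Whole-cell growth-inhibition assays against L. plantarum or C. albicans, compounds added from aqueous triethanolamine stocks. Activity expressed as MIC99, the concentration giving complete inhibition of growth. Error ±1 twofold dilution.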

[4] = Solubility of compound in phosphate buffer at pH 7.2; format: physicochemical
[5] = Critical micelle concentration in aqueous triethanalamine at pH 8.0 to 9.5 by fluorescence spectra measurement; conditions: buffer
[6] = Ratio of EC50 for human HeLa cells to EC50 for HIV1 3B infected in human HeLa cells
[7] = Critical micelle concentration in aqueous potassium hydroxide by conductivity measurement; format: physicochemical; conditions: buffer
In short: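 Measured in potassium hydroxide solutions at high pH so that only the trianion is present. Solutions stirred during conductivity measurement. CMC taken by least-squares fits of the linear portions of conductivity-versus-concentration plots on either side of the break.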

[8] = Cytotoxicity against human epithelial cells by MTT assay; format: cell-based; conditions: Epithelial cell
In short: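 Same HeLa cells and same conditions as the infection assay, on a separate plate without virus. Viability measured by MTT reduction. EC50 by linear regression; SD ±10%.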

[9] = system: Human immunodeficiency virus 1; assay: Antiviral activity against HIV1 3B with X4 trophism infected in human HeLa cells after 2 hrs by beta-galactosidase reporter gene assay; format: functional, organism-based; conditions: Human immunodeficiency virus 1, 3B
In short: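 CD4+, LTR-driven β-galactosidase HeLa cells exposed 2 h to HIV-1 IIIB plus serial compound dilutions. Virus and compound then washed out and cells cultured 48 h in RPMI 1640/10% FBS at 37 °C, 5% CO2. Lysate β-galactosidase measured by chemiluminescence, with virus-only wells as 100% infection. EC50 by linear regression; SD ±10%.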

[10] = Critical micelle concentration in aqueous triethanalamine using drop shape analysis by surface tension measurement; format: physicochemical; conditions: buffer
In short: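 Surface tension from pendent drops on an 18-gauge needle in triethanolamine/water 0.9% (wt/vol), with solution pH 8.0–9.5. Drop kept in a cuvette holding aqueous triethanolamine to maintain humidity, and camera magnification calibrated from needle tip width. CMC from the break in surface tension versus log concentration.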

[11] = system: Candida albicans; assay: Antifungal activity against Candida albicans; format: functional; in short: as §1
[12] = Critical micelle concentration in aqueous triethanalamine at pH 6.4 by fluorescence spectra measurement; format: physicochemical
In short: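 Measured in triethanolamine/water 0.9% (wt/vol) with pH adjusted to 7.4 or 6.4, using pyrene as micelle probe. Mixtures shaken at least 24 h. Excitation 334 nm, bandpasses 5/2.5 nm. CMC from emission intensities of the I1 (373 nm) and I3 (384 nm) peaks.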

[13] = Safety ratio of critical micelle concentration in aqueous potassium hydroxide to MIC99 for Candida albicans; format: toxicity; conditions: buffer
[14] = Safety index, ratio of EC50 for human epithelial cells to MIC99 for Candida albicans; format: toxicity, cell-based, Epithelial cell
[15] = Safety ratio of critical micelle concentration in aqueous triethanalamine at pH 7.4 to MIC99 for Candida albicans; format: toxicity; conditions: aqueous triethanolamine
[16] = Solubility of compound in triethanolamine solution; format: physicochemical

Structure (SMILES): CCCCCCCCCCCCCCCC(=O)NC(CCC(=O)O)(CCC(=O)O)CCC(=O)O
- MIC99 [1]: 12000 µM (≈ 5830 µg/mL)
- slope of logCMC vs n [2]: -0.175
- MIC99 [3]: 570 µM (≈ 277 µg/mL)
- solubility [4]: 6900 µM (≈ 3350 µg/mL)
- CMC [5]: 18000 µM
- Ratio EC50 [6]: 4
- CMC [7]: 1500 µM
- EC50 [8]: 940 µM
- EC50 [9]: 230 µM
- CMC [10]: 17000 µM
- MIC99 [11]: 290 µM (≈ 141 µg/mL)

Structure (SMILES): CCCCCCCCCCCCCCCCCCOC(=O)NC(CCC(=O)O)(CCC(=O)O)CCC(=O)O
- MIC99 [1]: 65 µM (≈ 35.3 µg/mL)
- MIC99 [3]: 1400 µM (≈ 761 µg/mL)
- CMC [5]: 2700 µM
- Ratio EC50 [6]: 2.7
- EC50 [8]: 350 µM
- EC50 [9]: 130 µM
- CMC [10]: 2800 µM
- MIC99 [11]: 180 µM (≈ 97.9 µg/mL)

Structure (SMILES): CCCCCCCCCCCCCCCCCCCCCC(=O)NC(CCC(=O)O)(CCC(=O)O)CCC(=O)O
- MIC99 [1]: 120 µM (≈ 68.4 µg/mL)
- slope of logCMC vs n [2]: -0.175
- CMC [12]: 150 µM
- MIC99 [3]: 490 µM (≈ 279 µg/mL)
- Ratio [13]: 1.7
- solubility [4]: 79 µM (≈ 45 µg/mL)
- CMC [5]: 1500 µM
- selectivity ratio [14]: 32
- selectivity ratio [15]: 52
- CMC [7]: 13 µM
- solubility [16]: > 22000 µM
- EC50 [8]: 250 µM
- EC50 [9]: 130 µM
- CMC [10]: 2000 µM
- MIC99 [11]: 7.7 µM (≈ 4.39 µg/mL)

Structure (SMILES): CCCCCCCCCCCCCC(=O)NC(CCC(=O)O)(CCC(=O)O)CCC(=O)O
- MIC99 [1]: 12000 µM (≈ 5490 µg/mL)
- slope of logCMC vs n [2]: -0.175
- MIC99 [3]: 610 µM (≈ 279 µg/mL)
- CMC [7]: 3500 µM
- EC50 [8]: 300 µM
- EC50 [9]: 740 µM
- MIC99 [11]: 610 µM (≈ 279 µg/mL)

Structure (SMILES): CCCCCCCCCCCCCCCCCC(=O)NC(CCC(=O)O)(CCC(=O)O)CCC(=O)O
- MIC99 [1]: 2700 µM (≈ 1390 µg/mL)
- slope of logCMC vs n [2]: -0.175
- MIC99 [3]: 540 µM (≈ 277 µg/mL)
- CMC [5]: 11000 µM
- CMC [7]: 71 µM
- CMC [10]: 11000 µM
- MIC99 [11]: 280 µM (≈ 144 µg/mL)

Structure (SMILES): CCCCCCCCCCCCCCCCCCCC(=O)NC(CCC(=O)O)(CCC(=O)O)CCC(=O)O
- MIC99 [1]: 130 µM (≈ 70.4 µg/mL)
- slope of logCMC vs n [2]: -0.175
- MIC99 [3]: 520 µM (≈ 282 µg/mL)
- Ratio [13]: 2
- CMC [5]: 3200 µM
- selectivity ratio [14]: 21
- selectivity ratio [15]: 10
- CMC [7]: 34 µM
- EC50 [8]: 340 µM
- EC50 [9]: 170 µM
- CMC [10]: 3000 µM
- MIC99 [11]: 16 µM (≈ 8.67 µg/mL)

Structure (SMILES): CCCCCCCCCCCCCCCCCCCCCCOC(=O)NC(CCC(=O)O)(CCC(=O)O)CCC(=O)O
- MIC99 [1]: 120 µM (≈ 72 µg/mL)
- MIC99 [3]: 1300 µM (≈ 780 µg/mL)
- CMC [5]: 330 µM
- Ratio EC50 [6]: 3.3
- EC50 [8]: 360 µM
- EC50 [9]: 110 µM
- CMC [10]: 320 µM
- MIC99 [11]: 1300 µM (≈ 780 µg/mL)

Structure (SMILES): CCCCCCCCCCCCCCCCCCCCOC(=O)NC(CCC(=O)O)(CCC(=O)O)CCC(=O)O
- MIC99 [1]: 120 µM (≈ 68.6 µg/mL)
- MIC99 [3]: 1400 µM (≈ 801 µg/mL)
- CMC [5]: 800 µM
- Ratio EC50 [6]: 2.2
- EC50 [8]: 280 µM
- EC50 [9]: 130 µM
- CMC [10]: 500 µM
- MIC99 [11]: 1400 µM (≈ 801 µg/mL)

Structure (SMILES): CCCCCCCCCCCCCCCCCCCCNC(=O)NC(CCC(=O)O)(CCC(=O)O)CCC(=O)O
- MIC99 [1]: 120 µM (≈ 68.5 µg/mL)
- slope of logCMC vs n [2]: -0.3
- MIC99 [3]: 1400 µM (≈ 799 µg/mL)
- CMC [5]: 1300 µM
- Ratio EC50 [6]: 1.6
- CMC [7]: 120 µM
- EC50 [8]: 210 µM
- EC50 [9]: 130 µM
- CMC [10]: 1400 µM
- MIC99 [11]: 2800 µM (≈ 1600 µg/mL)

Structure (SMILES): CCCCCCCCCCCCCCNC(=O)NC(CCC(=O)O)(CCC(=O)O)CCC(=O)O
- MIC99 [1]: 12000 µM (≈ 5840 µg/mL)
- slope of logCMC vs n [2]: -0.3
- MIC99 [3]: 6400 µM (≈ 3110 µg/mL)
- Ratio EC50 [6]: 1.1
- CMC [7]: 8400 µM
- EC50 [9]: 270 µM
- MIC99 [11]: 1600 µM (≈ 779 µg/mL)

Structure (SMILES): CCCCCCCCCCCCCCOC(=O)NC(CCC(=O)O)(CCC(=O)O)CCC(=O)O
- MIC99 [1]: 580 µM (≈ 283 µg/mL)
- MIC99 [3]: 6400 µM (≈ 3120 µg/mL)
- Ratio EC50 [6]: 1.7
- EC50 [8]: 620 µM
- EC50 [9]: 370 µM
- MIC99 [11]: 1600 µM (≈ 780 µg/mL)

Structure (SMILES): CCCCCCCCCCCCCCCCCCNC(=O)NC(CCC(=O)O)(CCC(=O)O)CCC(=O)O
- MIC99 [1]: 130 µM (≈ 70.6 µg/mL)
- slope of logCMC vs n [2]: -0.3
- MIC99 [3]: 1400 µM (≈ 760 µg/mL)
- CMC [5]: 2300 µM
- Ratio EC50 [6]: 1.2
- CMC [7]: 330 µM
- EC50 [8]: 280 µM
- EC50 [9]: 240 µM
- CMC [10]: 2200 µM
- MIC99 [11]: 1400 µM (≈ 760 µg/mL)

Structure (SMILES): CCCCCCCCCCCCCCCCCCCCCCNC(=O)NC(CCC(=O)O)(CCC(=O)O)CCC(=O)O
- MIC99 [1]: 120 µM (≈ 71.9 µg/mL)
- slope of logCMC vs n [2]: -0.3
- MIC99 [3]: 940 µM (≈ 563 µg/mL)
- CMC [5]: 400 µM
- Ratio EC50 [6]: 2.2
- CMC [7]: 40 µM
- EC50 [8]: 260 µM
- EC50 [9]: 120 µM
- CMC [10]: 340 µM
- MIC99 [11]: 2700 µM (≈ 1620 µg/mL)

Structure (SMILES): CCCCCCCCCCCCCCCCNC(=O)NC(CCC(=O)O)(CCC(=O)O)CCC(=O)O
- MIC99 [1]: 2800 µM (≈ 1440 µg/mL)
- slope of logCMC vs n [2]: -0.3
- CMC [12]: 480 µM
- MIC99 [3]: 6000 µM (≈ 3090 µg/mL)
- Ratio [13]: 49
- CMC [5]: 7100 µM
- Ratio EC50 [6]: 1.9
- selectivity ratio [14]: 7
- selectivity ratio [15]: 83
- CMC [7]: 2300 µM
- EC50 [8]: 350 µM
- EC50 [9]: 180 µM
- CMC [10]: 4900 µM
- MIC99 [11]: 47 µM (≈ 24.2 µg/mL)

Structure (SMILES): CCCCCCCCCCCCCCCCOC(=O)NC(CCC(=O)O)(CCC(=O)O)CCC(=O)O
- MIC99 [1]: 280 µM (≈ 144 µg/mL)
- MIC99 [3]: 6000 µM (≈ 3090 µg/mL)
- CMC [5]: 6400 µM
- Ratio EC50 [6]: 2.6
- EC50 [8]: 440 µM
- EC50 [9]: 170 µM
- CMC [10]: 6800 µM
- MIC99 [11]: 47 µM (≈ 24.2 µg/mL)
